In assay [1] the target is T1, Alpha-2C adrenergic receptor (Homo sapiens) (UniProt P18825).
T1 sequence (whole entry): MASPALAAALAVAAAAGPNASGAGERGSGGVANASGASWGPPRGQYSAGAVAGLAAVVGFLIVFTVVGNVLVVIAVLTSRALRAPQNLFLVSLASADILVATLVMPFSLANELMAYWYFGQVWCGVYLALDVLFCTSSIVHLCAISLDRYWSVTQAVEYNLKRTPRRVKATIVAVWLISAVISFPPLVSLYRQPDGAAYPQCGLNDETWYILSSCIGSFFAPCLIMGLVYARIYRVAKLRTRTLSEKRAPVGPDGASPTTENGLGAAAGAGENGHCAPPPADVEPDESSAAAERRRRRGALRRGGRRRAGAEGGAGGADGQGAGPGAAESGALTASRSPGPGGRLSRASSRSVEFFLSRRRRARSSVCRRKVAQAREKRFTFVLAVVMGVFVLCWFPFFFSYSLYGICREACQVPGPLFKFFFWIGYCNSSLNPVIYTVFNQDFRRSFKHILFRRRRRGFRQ
The assay can be described thus: Intrinsic activity at human recombinant adrenergic Alpha-2C receptor expressed in CHO cells assessed as stimulation of extracellular acidification relative to (-)-noradrenaline. It counts as cell-based. In short, it runs like this: (§1)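 Acidification rate was measured by Cytosensor microphysiometry in stably transfected CHO cells (3 × 10⁵ cells/cup, bicarbonate-free DMEM perfusion). Each response is the peak rate change minus the pre-agonist baseline. Emax from concentration-response curves is expressed as a fraction of the (-)-noradrenaline maximum, taken as 1; mean ± SEM, 3-6 experiments.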

The species named for the next assay is Rattus norvegicus. Description: Intrinsic activity at adrenergic alpha2 receptor in rat vas deferens relative to clonidine. It counts as tissue-based.
The target in assay [2] is T2, Alpha-2B adrenergic receptor (Homo sapiens) (UniProt P18089).
T2 sequence (whole entry): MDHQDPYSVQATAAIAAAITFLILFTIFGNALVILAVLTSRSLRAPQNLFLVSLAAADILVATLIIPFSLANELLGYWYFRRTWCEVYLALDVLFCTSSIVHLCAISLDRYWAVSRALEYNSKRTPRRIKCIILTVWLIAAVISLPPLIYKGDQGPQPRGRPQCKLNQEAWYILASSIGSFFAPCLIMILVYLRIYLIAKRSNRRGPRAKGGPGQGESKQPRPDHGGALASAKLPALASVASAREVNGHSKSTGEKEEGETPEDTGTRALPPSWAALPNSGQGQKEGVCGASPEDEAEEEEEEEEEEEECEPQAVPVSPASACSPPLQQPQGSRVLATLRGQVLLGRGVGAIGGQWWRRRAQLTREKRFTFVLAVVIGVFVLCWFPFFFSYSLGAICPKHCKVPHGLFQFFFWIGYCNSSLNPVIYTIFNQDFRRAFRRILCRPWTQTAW
The assay can be described thus: Intrinsic activity at human recombinant adrenergic alpha2B receptor expressed in CHO cells relative to (-)-noradrenaline. The assay is classed as cell-based. In outline:
as §1

The target of assay [3] is T3, Alpha-2A adrenergic receptor (Homo sapiens) (UniProt P08913).
T3 sequence (whole entry): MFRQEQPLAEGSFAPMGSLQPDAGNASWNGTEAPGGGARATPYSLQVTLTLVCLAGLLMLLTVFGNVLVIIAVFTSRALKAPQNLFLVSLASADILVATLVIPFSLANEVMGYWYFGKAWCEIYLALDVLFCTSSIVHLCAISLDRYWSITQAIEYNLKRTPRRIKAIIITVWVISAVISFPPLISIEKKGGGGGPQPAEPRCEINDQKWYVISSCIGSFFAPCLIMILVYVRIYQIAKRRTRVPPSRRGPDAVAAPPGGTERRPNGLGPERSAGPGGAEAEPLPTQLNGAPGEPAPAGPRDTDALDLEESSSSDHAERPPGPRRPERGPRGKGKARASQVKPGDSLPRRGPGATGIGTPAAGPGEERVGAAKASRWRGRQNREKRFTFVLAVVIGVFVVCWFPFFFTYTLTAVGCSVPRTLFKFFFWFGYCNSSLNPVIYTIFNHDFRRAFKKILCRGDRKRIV
The assay can be described thus: Intrinsic activity at human recombinant adrenergic alpha2A receptor expressed in CHO cells assessed as stimulation of extracellular acidification relative to (-)-noradrenaline. It counts as cell-based. In short, it runs like this:
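Microphysiometry (Cytosensor) of extracellular acidification rate in CHO cells stably expressing human α2A. Cells were seeded at 3 × 10⁵ cells/cup and cultured 24 h at 37 °C, then perfused with bicarbonate-free DMEM at 100 µL/min, with agonist diluted into running medium. Response was taken as the maximum after agonist minus the mean of three pre-agonist readings. Emax is expressed as a fraction of (−)-noradrenaline (=1); 3–6 experiments.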

Assay [4] is described as follows: Agonist activity at adrenergic alpha2 receptor in rat vas deferens. The assay is classed as functional, tissue-based.

SMILES strings stand for the structures.

Usually EC50 stands for the concentration at which the effect is half-maximal. Consider `CC(Oc1ccccc1-c1ccccc1)C1=NCCN1` (stereo not given) [BIPHENYLINE], for which the Intrinsic activity was determined as 0.8 in assay [1], 1 in the assay listed under Rattus norvegicus, 0.5 in assay [2] and 0.7 in assay [3]. Moreover, the response in assay [4] was half-maximal at 3.02 nM (EC50).

These data come from ChEMBL document CHEMBL1155080, “Alpha2-adrenoreceptors profile modulation. 4. From antagonist to agonist behavior” (J Med Chem, 2008).
